How the values were obtained:
[1] = system: BCL-XL / BCL-2 ternary complexes with DT2216 and VHL; conditions: live cells, nanoBRET assay; cited from earlier work
MOLT-4 T-ALL cells = test: MOLT-4 cell viability assay; type: cell-based, human
[2] = system: PARP and caspase-3 cleavage; test: Western blot of cleaved-PARP and cleaved-caspase-3 in MOLT-4 cells; type: cell-based, human; conditions: MOLT-4, 16 h, indicated concentrations
In short: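 MOLT-4 cells were exposed to a range of test compound concentrations for 16 h. Cleaved PARP and cleaved caspase-3 were detected by immunoblot. Equal protein was run on 4–20% Tris-glycine gels and transferred to PVDF. Membranes were blocked in 5% milk/TBS-Tween, given primary antibody overnight at 4 °C, then HRP secondary and ECL. β-actin served as loading control.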

[3] = system: H146 small cell lung cancer cell line; test: H146 cell viability assay; type: cell-based; conditions: Homo sapiens, NCI-H146, 48 h, read-out: IC50 48 h treatment H146
In short: (§1)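 NCI-H146 small-cell lung cancer and RS4;11 B-ALL cells maintained in RPMI 1640 plus 10% FBS and 1% penicillin-streptomycin. Cells seeded at 5×10⁴ to 1×10⁵ per well and treated with test compound for 48 h. Viability measured by tetrazolium-based MTS assay, with IC50 calculated from the viability data.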

human platelets = test: Human platelet viability assay; type: cell-based; conditions: Homo sapiens, Platelet, 48 h, read-out: IC50 48 h treatment Platelets
In short: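 Platelets were separated from purchased platelet-rich plasma in acid citrate buffer with 1 μM PGE1 and 0.2 units/mL apyrase (final). Cells were centrifuged and adjusted to 2 × 10⁸/mL in HEPES Tyrode's buffer with 10% FBS, 1 μM PGE1 and 0.2 units/mL apyrase. They were treated for 48 h, with or without a 10 μM pomalidomide block, and read by MTS. IC50 values were curve-fitted. The ratio divides platelet IC50 by 48 h MOLT-4 MTS IC50.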

BCL-XL = BCL-XL (Homo sapiens, UniProt Q07817); test: Western blot of BCL-XL protein levels in MOLT-4 cells; type: cell-based
Sequence of BCL-XL (Q07817 whole entry): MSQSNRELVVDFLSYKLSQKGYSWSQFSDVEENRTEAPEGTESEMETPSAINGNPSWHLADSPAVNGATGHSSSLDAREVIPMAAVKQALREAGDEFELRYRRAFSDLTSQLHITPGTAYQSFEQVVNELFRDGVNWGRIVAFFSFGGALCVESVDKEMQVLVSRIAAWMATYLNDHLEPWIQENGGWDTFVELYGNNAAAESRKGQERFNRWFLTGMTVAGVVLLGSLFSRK
In short: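 MOLT-4 cells were treated for 16 h with test compound (100 nM for VHL-based, 50 nM for CRBN-based, or a concentration series for DC50). Other runs used 100 nM over a time course, or 16 h exposure followed by washout into drug-free medium. Some cells were pretreated 2 h with 10 μM pomalidomide or 1 μM MG-132. Immunoblot bands were normalized to β-actin and expressed as % remaining versus vehicle.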

[4] = system: RS4;11 B-cell ALL cell line; test: RS4; type: cell-based; conditions: Homo sapiens, RS4-11, 48 h, read-out: IC50 48 h treatment RS4;11
In short: as §1

Which results are given for `Cc1ncsc1-c1ccc([C@H](C)NC(=O)[C@@H]2C[C@@H](O)CN2C(=O)[C@@H](NC(=O)CCCCCC(=O)N2CCN(CC[C@H](CSc3ccccc3)Nc3ccc(S(=O)(=O)NC(=O)c4ccc(N5CCN(CC6=C(c7ccc(Cl)cc7)CCC(C)(C)C6)CC5)cc4)cc3S(=O)(=O)C(F)(F)F)CC2)C(C)(C)C)cc1` [Compound 1e, (2S,4R)-1-((S)-2-(7-(4-((R)-3-((4-(N-(4-(4-((4’-Chloro-4,4-dimethyl-3,4,5,6-tetrahydro-[1,1’-biphenyl]-2-yl)methyl)piperazin-1-yl)benzoyl)sulfamoyl)-2-((trifluoromethyl)sulfonyl)phenyl)amino)-4-(phenylthio)butyl)piperazin-1-yl)-7-oxoheptanamido)-3,3-dimethylbutanoyl)-4-hydroxy-N-((S)-1-(4-(4-methylthiazol-5-yl)phenyl)ethyl)pyrrolidine-2-carboxamide]?
formation of stable ternary complexes with VHL [1]: BCL-XL, but not BCL-2, can form stable ternary complexes; times more potent than ABT-263 in reducing MOLT-4 cell viability (MOLT-4 T-ALL cells; MOLT-4, versus ABT-263): 3 times

With `CN(CCOCCOCCOCCNc1cccc2c1C(=O)N(C1CCC(=O)NC1=O)C2=O)CC[C@H](CSc1ccccc1)Nc1ccc(S(=O)(=O)NC(=O)c2ccc(N3CCN(CC4=C(c5ccc(Cl)cc5)CCC(C)(C)C4)CC3)cc2)cc1S(=O)(=O)C(F)(F)F` (stereo partly drawn) [Compound 17b, 4-(4-((4’-Chloro-4,4-dimethyl-3,4,5,6-tetrahydro-[1,1’-biphenyl]-2-yl)methyl)piperazin-1-yl)-N-((4-(((15R)-1-((2-(2,6-dioxopiperidin-3-yl)-1,3-dioxoisoindolin-4-yl)amino)-12-methyl-16-(phenylthio)-3,6,9-trioxa-12-azahexadecan-15-yl)amino)-3-((trifluoromethyl)sulfonyl)phenyl)sulfonyl)benzamide] as the compound, how does the “PARP and caspase-3 cleavage” value [2] read?
Its value is “dose-dependently increased”.

And the IC50 [3]?
The IC50 was 25.3 nM.

And the IC50 (human platelets)?
The IC50 was 1220 nM.

And the “effects on BCL-XL protein levels after drug washout” value (BCL-XL; MOLT-4, 100 nM for 16 h then washout)?
Its value is “long-lasting and also reversible”.

And the “BCL-XL degradation after pretreatment with MG-132 or pomalidomide” value (BCL-XL; MOLT-4, 1 μM MG-132 or 10 μM pomalidomide pretreatment for 2 h)?
Its value is “can be abrogated”.

And the “BCL-XL degradation at indicated concentrations” value (BCL-XL; MOLT-4, 16 h, Western blot (Figure 5A, 5F))?
The value was “dose-dependently induced BCL-XL degradation”.

And the IC50 [4]?
The IC50 was 41.8 nM.

And the IC50 (MOLT-4 T-ALL cells; Homo sapiens, MOLT-4, 48 h, read-out: IC50, reduction of MOLT-4 cell viability)?
The IC50 was 10.1 nM.

Source: PMC7433031 (European journal of medicinal chemistry, 2020)
